According to article PMC5496795 (Clinical cancer research : an official journal of the …, 2017):

Assays:
PC-3 xenografts = assay: Combination therapy, tumor growth of PC-3 xenografts; format: in vivo, athymic nude male mice; conditions: PC-3 tumor bearing animals
Procedure, shortened: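 PC-3 cells (5 ×10⁶ in 1:1 media/Matrigel) were implanted in the shoulder of 6–8-week-old males. At about 100 mm³ the mice were randomised to four arms: sham (i.v. saline plus illumination), VTP, radiolabelled peptide (14.8 MBq retro-orbital i.v.), or both. For VTP, 4 h after the peptide, the photosensitizer (9 mg/kg, i.v. bolus, in 5% dextran) was followed immediately by 10 min of 755 nm laser to the tumour plus a 1 mm rim. Tumours were measured by caliper twice weekly to 34 days.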

PC-3 tumors = assay: Histology/IHC of PC-3 tumors; format: in vivo, athymic nude male mice
Procedure, shortened: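 PC-3 xenograft tumours were taken after treatment, fixed in 10% buffered formalin, paraffin-embedded and cut at 5 micron. Sections were stained with anti-mouse CD31 antibody for vessel density and by TUNEL for cell death. VTP was an i.v. photosensitizer (9 mg/kg) followed immediately by 10 min of 755 nm laser illumination of the tumour area.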

[1] = system: localized prostate cancer; conditions: published trial data in localized prostate cancer; ref not given; cited from earlier work
[2] = system: GRPr-expressing prostate cancer xenografts; conditions: in vivo; cited from earlier work

| Compound | Animals remaining tumor free at 34 days post treatment (PC-3 xenografts) | Vessel density in PC-3 tumors (IHC anti-CD31) (PC-3 tumors; 24 hours post VTP treatment, compared to control tumors) | TUNEL staining of tumors (cell death) (PC-3 tumors; PC-3 tumors, post VTP treatment) | Cases with absent evidence of cancer (local tumor ablation) [1] [%] | Fraction of delivered radioactivity washed out at 24 hours p.i. [2] | Time of optimal tumor uptake post injection [2] [h] |
| --- | --- | --- | --- | --- | --- | --- |
| CC[C@H]1c2cc3[n-]c(c(CC(=O)OC)c4nc(cc5[n-]c(cc(n2)[C@@H]1C)c(C(C)=O)c5C)[C@@H](C)[C@@H]4CCC(=O)[O-])c(C(=O)NCCS(=O)(=O)[O-])c3C.[H+].[H+].[Pd+2] [VTP] | 2/12 | markedly reduced vessel density | stained positive | 80 |  |  |
| ^111In-DOTA-PEG4-D-Phe-Gln-Trp-Ala-Val-Gly-His-Sta-Leu-NH2 [^111In-DOTA-AR] |  |  |  |  | about 2/3 | 1 to 4 |
